From ChEMBL document CHEMBL1152541, “Staurosporine tethered peptide ligands that target cAMP-dependent protein kinase (PKA): optimization and selectivity profiling” (Bioorg Med Chem, 2009) come the findings set out here.

Experiment [1] addresses Casein kinase I isoform delta (Homo sapiens) (UniProt P48730). Kind of experiment: Binding affinity to human CSNK1D at 500 nM by cell-based competition binding assay relative to control in presence of DTT. Put shortly: (§1)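 Commercial (Ambit) competitive kinase-binding panel of 90 kinases measured the binding profile. Run under reducing conditions of 7.5 mM DTT. Binding is expressed relative to control.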

Experiment [2] concerns the target Ribosomal protein S6 kinase alpha-3 (Homo sapiens) (UniProt P51812). Kind of experiment: Binding affinity to human RPS6KA3 kinase domain 1 at 500 nM by cell-based competition binding assay relative to control in presence of DTT.
In experiment [3] the target is Proto-oncogene tyrosine-protein kinase Src (Homo sapiens) (UniProt P12931). Kind of experiment: Binding affinity to human SRC at 500 nM by cell-based competition binding assay relative to control in presence of DTT.
In experiment [4] the target is Vascular endothelial growth factor receptor 2 (Homo sapiens) (UniProt P35968). The experiment can be described thus: Binding affinity to human VEGFR2 at 500 nM by cell-based competition binding assay relative to control in presence of DTT.
Vascular endothelial growth factor receptor 2 (Homo sapiens), sequence (P35968 whole entry): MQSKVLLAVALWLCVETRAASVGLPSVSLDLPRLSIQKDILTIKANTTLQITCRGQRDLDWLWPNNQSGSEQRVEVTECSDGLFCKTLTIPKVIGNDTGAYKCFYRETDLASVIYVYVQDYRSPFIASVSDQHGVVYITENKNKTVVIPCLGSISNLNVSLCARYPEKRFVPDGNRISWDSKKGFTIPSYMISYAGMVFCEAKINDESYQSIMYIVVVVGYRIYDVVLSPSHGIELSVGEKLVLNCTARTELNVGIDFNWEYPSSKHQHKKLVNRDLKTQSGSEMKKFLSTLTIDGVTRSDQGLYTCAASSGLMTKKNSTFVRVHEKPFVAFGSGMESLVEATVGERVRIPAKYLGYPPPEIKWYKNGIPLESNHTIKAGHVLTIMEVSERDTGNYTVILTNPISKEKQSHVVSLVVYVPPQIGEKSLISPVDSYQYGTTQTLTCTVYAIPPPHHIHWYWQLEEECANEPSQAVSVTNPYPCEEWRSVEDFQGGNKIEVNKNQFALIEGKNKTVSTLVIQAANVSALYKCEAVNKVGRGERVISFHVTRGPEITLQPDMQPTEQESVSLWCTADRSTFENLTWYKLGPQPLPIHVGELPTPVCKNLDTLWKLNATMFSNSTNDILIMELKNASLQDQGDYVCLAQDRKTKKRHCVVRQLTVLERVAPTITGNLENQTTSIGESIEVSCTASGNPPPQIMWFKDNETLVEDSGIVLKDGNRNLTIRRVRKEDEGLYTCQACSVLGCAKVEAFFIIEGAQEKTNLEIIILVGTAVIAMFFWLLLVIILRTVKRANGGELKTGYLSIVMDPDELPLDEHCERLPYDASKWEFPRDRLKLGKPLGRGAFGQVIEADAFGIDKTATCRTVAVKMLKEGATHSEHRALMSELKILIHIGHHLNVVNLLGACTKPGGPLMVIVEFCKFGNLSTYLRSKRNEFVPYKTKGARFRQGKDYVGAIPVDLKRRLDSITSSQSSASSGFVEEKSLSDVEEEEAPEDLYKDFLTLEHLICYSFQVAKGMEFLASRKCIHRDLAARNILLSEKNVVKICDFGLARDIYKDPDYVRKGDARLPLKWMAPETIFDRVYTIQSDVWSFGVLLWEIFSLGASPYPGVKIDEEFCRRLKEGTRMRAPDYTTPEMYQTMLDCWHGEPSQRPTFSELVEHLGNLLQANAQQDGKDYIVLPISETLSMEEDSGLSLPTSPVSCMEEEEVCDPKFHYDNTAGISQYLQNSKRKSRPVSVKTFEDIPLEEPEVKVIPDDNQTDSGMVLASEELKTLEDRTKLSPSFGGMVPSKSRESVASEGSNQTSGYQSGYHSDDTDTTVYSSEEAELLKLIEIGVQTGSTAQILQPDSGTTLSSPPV
Experiment [5] has as its target Tyrosine-protein kinase BTK (Homo sapiens) (UniProt Q06187). The experiment can be described thus: Binding affinity to human BTK at 500 nM by cell-based competition binding assay relative to control in presence of DTT. Put shortly: (§2)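 Kinase binding profiling ran on a commercial (Ambit) competitive binding screen against a panel of 90 kinases. The screen used reducing conditions with 7.5 mM DTT. To withstand the DTT, the bivalent ligand was tested as its amide isostere, with the disulfide replaced. A staurosporine derivative carrying a 3 β-alanine linker was run as the reference compound.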

For experiment [6], the target named is Mitogen-activated protein kinase 8 (Homo sapiens) (UniProt P45983). The experiment can be described thus: Binding affinity to human JNK1 at 500 nM by cell-based competition binding assay relative to control in presence of DTT. A digest of the protocol: (§3)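 Competition binding screen (Ambit) across a panel of 90 kinases, scoring test ligand displacement of each kinase's binding relative to control. The screen ran under reducing conditions with 7.5 mM DTT.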

Experiment [7] deals with Fibroblast growth factor receptor 3 (Homo sapiens) (UniProt P22607). Kind of experiment: Binding affinity to human FGFR3 at 200 nM by cell-based competition binding assay relative to control in presence of DTT. A digest of the protocol:
as §1

Experiment [8] addresses Receptor-type tyrosine-protein kinase FLT3 (Homo sapiens) (UniProt P36888). Kind of experiment: Binding affinity to human FLT3 at 200 nM by cell-based competition binding assay relative to control in presence of DTT. A digest of the protocol: as §1
Experiment [9] relates to Mast/stem cell growth factor receptor Kit (Homo sapiens), P10721 [V559D,T670I]. Kind of experiment: Binding affinity to human KIT V559D,T670I mutant at 200 nM by cell-based competition binding assay relative to control in presence of DTT. A digest of the protocol: as §3
Experiment [10] has as its target Serine/threonine-protein kinase PAK 1 (Homo sapiens) (UniProt Q13153). Kind of experiment: Binding affinity to human PAK1 at 200 nM by cell-based competition binding assay relative to control in presence of DTT.
Experiment [11] addresses Vascular endothelial growth factor receptor 2 (Homo sapiens) (UniProt P35968). Kind of experiment: Binding affinity to human VEGFR2 at 200 nM by cell-based competition binding assay relative to control in presence of DTT.
Experiment [12] deals with T1, Bone morphogenetic protein receptor type-2 (Homo sapiens) (UniProt Q13873).
T1 sequence (whole entry): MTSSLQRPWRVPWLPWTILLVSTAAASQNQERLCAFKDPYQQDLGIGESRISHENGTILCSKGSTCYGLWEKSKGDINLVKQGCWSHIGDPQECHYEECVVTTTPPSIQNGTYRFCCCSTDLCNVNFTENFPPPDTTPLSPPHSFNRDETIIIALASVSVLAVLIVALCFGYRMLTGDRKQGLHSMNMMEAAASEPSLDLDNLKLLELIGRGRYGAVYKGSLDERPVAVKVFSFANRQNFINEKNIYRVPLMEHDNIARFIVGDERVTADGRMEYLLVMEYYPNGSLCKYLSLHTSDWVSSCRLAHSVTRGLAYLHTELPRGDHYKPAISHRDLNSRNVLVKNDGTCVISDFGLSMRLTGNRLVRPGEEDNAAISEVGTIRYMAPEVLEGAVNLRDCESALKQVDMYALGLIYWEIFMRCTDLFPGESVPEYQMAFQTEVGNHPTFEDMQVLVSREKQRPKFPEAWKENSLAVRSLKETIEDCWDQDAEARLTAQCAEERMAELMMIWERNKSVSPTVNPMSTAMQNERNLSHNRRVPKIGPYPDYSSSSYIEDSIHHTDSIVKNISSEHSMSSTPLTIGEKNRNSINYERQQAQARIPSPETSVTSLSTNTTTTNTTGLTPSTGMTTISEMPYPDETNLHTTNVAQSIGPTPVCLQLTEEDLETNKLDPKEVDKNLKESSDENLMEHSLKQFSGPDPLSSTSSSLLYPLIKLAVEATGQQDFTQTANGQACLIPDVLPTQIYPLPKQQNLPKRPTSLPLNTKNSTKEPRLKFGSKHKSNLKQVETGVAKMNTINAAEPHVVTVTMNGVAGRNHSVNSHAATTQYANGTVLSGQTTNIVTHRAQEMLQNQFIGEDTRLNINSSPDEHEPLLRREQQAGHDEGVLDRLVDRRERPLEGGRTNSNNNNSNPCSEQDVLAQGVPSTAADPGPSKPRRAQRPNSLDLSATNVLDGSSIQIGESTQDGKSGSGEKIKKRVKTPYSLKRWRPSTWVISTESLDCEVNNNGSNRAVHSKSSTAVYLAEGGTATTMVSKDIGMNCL
The experiment can be described thus: Binding affinity to human BMPR2 at 50 nM by cell-based competition binding assay relative to control in presence of DTT. A digest of the protocol:
as §2

The target of experiment [13] is Cyclin-dependent kinase 19 (Homo sapiens) (UniProt Q9BWU1). Kind of experiment: Binding affinity to human CDK11 at 50 nM by cell-based competition binding assay relative to control in presence of DTT. A digest of the protocol: as §2
Cyclin-dependent kinase 19 (Homo sapiens), sequence (Q9BWU1 whole entry): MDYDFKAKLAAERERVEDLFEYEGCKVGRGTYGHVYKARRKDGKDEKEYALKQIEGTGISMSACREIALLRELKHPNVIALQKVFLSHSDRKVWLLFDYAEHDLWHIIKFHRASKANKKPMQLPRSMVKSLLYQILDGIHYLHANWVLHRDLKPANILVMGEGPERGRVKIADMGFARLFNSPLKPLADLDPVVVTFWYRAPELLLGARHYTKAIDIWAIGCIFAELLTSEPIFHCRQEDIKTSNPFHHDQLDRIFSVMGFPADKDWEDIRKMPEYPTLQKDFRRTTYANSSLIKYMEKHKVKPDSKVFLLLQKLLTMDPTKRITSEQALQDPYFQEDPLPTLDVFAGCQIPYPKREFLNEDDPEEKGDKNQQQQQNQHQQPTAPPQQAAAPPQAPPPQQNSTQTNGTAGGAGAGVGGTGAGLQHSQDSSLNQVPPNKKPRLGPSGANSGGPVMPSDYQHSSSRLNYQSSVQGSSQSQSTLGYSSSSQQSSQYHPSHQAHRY
In experiment [14] the target is Dual specificity mitogen-activated protein kinase kinase 2 (Homo sapiens) (UniProt P36507). The experiment can be described thus: Binding affinity to human MEK2 at 50 nM by cell-based competition binding assay relative to control in presence of DTT.
The target of experiment [15] is Serine/threonine-protein kinase PAK 1 (Homo sapiens) (UniProt Q13153). Kind of experiment: Binding affinity to human PAK1 at 50 nM by cell-based competition binding assay relative to control in presence of DTT.
Serine/threonine-protein kinase PAK 1 (Homo sapiens), sequence (Q13153 whole entry, canonical isoform): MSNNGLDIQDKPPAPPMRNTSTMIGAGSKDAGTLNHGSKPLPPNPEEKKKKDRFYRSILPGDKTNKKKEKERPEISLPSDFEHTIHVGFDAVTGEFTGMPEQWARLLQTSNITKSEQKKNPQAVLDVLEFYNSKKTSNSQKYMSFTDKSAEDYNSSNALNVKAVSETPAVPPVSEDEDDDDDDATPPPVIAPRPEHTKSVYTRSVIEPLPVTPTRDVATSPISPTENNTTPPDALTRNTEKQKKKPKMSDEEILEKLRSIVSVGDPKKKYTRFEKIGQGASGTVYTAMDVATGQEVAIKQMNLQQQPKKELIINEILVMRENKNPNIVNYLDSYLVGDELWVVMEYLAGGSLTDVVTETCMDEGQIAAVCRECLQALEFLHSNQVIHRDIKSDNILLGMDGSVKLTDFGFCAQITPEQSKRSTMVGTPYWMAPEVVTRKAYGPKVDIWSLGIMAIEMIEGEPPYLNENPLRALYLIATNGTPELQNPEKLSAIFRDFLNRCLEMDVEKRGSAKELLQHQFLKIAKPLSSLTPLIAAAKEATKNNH
Experiment [16] addresses Phosphatidylinositol 4,5-bisphosphate 3-kinase catalytic subunit alpha isoform (Homo sapiens) (UniProt P42336). Kind of experiment: Binding affinity to human PIK3Calpha at 50 nM by cell-based competition binding assay relative to control in presence of DTT.
In experiment [17] the target is Fibroblast growth factor receptor 3 (Homo sapiens) (UniProt P22607). Kind of experiment: Binding affinity to human FGFR3 at 50 nM by cell-based competition binding assay relative to control in presence of DTT. Put shortly: as §1
Fibroblast growth factor receptor 3 (Homo sapiens), sequence (P22607 23-806 limits assumed): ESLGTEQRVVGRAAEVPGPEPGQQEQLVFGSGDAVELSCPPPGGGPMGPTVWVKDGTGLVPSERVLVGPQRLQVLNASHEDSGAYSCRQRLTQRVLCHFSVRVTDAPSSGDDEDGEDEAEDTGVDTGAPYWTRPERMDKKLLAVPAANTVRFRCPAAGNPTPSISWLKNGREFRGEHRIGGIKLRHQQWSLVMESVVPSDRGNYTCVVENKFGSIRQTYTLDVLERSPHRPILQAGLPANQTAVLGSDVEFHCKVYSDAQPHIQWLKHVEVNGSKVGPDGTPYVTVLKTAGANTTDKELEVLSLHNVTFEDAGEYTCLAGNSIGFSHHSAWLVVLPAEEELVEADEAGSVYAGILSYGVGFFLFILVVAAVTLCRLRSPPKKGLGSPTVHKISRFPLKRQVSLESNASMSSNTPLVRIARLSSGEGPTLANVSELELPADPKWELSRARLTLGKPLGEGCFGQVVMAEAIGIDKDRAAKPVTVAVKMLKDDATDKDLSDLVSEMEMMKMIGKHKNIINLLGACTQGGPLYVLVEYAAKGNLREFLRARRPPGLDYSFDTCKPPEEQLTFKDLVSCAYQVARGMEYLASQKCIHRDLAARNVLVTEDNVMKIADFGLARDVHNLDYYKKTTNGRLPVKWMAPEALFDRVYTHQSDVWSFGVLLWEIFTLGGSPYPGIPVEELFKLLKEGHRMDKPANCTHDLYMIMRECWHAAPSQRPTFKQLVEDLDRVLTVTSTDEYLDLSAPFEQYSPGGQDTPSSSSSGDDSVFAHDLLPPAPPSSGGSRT
The target in experiment [18] is Glycogen synthase kinase-3 beta (Homo sapiens) (UniProt P49841). Kind of experiment: Binding affinity to human GSK3-beta at 50 nM by cell-based competition binding assay relative to control in presence of DTT. Put shortly:
as §3

Each structure is given as a SMILES string. *1 amine or outer side, *2 acyl side, *3 side chain or, on linkers, in order; H or OH if unused. Where a SMILES comes first, the peptide text is derived from it. Bridges are numbered along the chain shown (N, C = ends). [ ]: non-standard residue; d: D form. The star is where a group is joined. Staurosporine = CO[C@@H]1[C@H](N(C)*)C[C@H]2O[C@]1(C)n1c3ccccc3c3c4c(c5c6ccccc6n2c5c31)C(=O)NC4; Suc = O=C(CCC(=O)[*:2])[*:1]; Dap = NC[C@H](N)C(=O)O; βAla = NCCC(=O)O

Ribosomal protein S6 kinase alpha-3 (Homo sapiens), sequence (P51812 whole entry, the tested form may be a part): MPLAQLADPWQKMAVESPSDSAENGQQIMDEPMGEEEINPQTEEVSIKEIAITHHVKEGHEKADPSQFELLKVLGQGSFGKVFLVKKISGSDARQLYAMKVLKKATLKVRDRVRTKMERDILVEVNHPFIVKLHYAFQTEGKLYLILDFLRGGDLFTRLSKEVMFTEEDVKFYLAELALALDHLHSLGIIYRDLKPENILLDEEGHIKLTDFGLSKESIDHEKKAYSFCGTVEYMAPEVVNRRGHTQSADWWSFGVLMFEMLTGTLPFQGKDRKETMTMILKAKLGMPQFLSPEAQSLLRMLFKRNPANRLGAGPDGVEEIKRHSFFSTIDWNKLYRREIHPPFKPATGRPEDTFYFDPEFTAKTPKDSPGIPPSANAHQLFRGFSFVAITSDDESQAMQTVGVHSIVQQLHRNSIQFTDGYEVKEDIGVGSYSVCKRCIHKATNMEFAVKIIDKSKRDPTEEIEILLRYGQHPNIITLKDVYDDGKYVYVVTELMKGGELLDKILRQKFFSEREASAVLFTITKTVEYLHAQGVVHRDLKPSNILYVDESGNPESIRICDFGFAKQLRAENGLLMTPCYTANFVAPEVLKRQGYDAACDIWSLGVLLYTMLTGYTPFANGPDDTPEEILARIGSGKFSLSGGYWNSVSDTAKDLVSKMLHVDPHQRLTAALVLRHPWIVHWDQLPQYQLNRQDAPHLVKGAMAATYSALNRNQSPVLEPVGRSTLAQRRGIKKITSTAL
Receptor-type tyrosine-protein kinase FLT3 (Homo sapiens), sequence (P36888 whole entry): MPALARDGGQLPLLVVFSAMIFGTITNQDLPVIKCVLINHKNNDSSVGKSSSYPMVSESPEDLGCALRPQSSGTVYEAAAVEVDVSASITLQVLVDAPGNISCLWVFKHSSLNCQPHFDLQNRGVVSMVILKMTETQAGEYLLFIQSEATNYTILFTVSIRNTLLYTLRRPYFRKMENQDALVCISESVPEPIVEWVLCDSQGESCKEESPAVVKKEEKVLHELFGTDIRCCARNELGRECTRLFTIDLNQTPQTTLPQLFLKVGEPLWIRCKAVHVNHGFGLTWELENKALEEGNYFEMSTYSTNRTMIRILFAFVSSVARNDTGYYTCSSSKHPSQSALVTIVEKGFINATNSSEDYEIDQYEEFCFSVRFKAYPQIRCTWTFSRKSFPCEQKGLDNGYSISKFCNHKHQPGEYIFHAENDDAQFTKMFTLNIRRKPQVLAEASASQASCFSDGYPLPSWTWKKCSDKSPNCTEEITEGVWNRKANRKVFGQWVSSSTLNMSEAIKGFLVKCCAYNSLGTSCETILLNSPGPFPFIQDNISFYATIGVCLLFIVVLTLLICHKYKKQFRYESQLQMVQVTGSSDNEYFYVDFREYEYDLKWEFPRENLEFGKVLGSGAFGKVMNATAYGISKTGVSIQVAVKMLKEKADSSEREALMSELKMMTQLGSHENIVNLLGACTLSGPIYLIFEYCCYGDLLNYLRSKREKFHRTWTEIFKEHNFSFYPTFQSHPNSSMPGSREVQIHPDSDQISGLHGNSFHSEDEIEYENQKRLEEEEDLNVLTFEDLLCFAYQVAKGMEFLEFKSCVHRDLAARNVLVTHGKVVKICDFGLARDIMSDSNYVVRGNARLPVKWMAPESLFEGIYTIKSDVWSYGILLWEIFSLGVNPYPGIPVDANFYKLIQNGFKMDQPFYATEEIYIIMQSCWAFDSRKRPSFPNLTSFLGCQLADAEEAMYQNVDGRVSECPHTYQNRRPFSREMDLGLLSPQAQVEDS

In the case of `CO[C@@H]1[C@H](N(C)C(=O)CCC(=O)NCCC(=O)NCCC(=O)NCCC(N)=O)C[C@H]2O[C@]1(C)n1c3ccccc3c3c4c(c5c6ccccc6n2c5c31)C(=O)NC4`, the Activity was 89% in experiment [1]; 44% in experiment [2]; 72% in experiment [3]; 36% in experiment [4]; 31% in experiment [5]; 52% in experiment [6].

As for `CO[C@@H]1[C@H](N(C)C(=O)CCC(=O)NCCC(=O)NCCC(=O)NCCC(=O)NCCC(=O)NCCC(=O)NCCC(=O)NCCC(=O)N[C@H]2CSSC[C@@H](C(=O)NCC(N)=O)NC(=O)CNC(=O)[C@H](Cc3ccccc3)NC(=O)[C@H](C(C)C)NC(=O)[C@H](CCCNC(=N)N)NC(=O)[C@H](Cc3ccccc3)NC(=O)[C@H](C(C)C)NC2=O)C[C@H]2O[C@]1(C)n1c3ccccc3c3c4c(c5c6ccccc6n2c5c31)C(=O)NC4` ({Staurosporine-Suc-βAla-βAla-βAla-βAla-βAla-βAla-βAla}-CVFRVFGCG-NH2; disulfide 1-8), the Activity worked out at 85% in experiment [7]; 1% in experiment [8]; 4.1% in experiment [9]; 14% in experiment [10]; 73% in [11].

`CO[C@@H]1[C@H](N(C)C(=O)CCC(=O)NCCC(=O)NCCC(=O)NCCC(=O)NCCC(=O)NCCC(=O)NCCC(=O)NCCC(=O)N[C@H]2CNC(=O)C[C@@H](C(N)=O)NC(=O)CNC(=O)[C@H](Cc3ccccc3)NC(=O)[C@H](C(C)C)NC(=O)[C@H](CCCNC(=N)N)NC(=O)[C@H](Cc3ccccc3)NC(=O)[C@H](C(C)C)NC2=O)C[C@H]2O[C@]1(C)n1c3ccccc3c3c4c(c5c6ccccc6n2c5c31)C(=O)NC4` ({Staurosporine-Suc-βAla-βAla-βAla-βAla-βAla-βAla-βAla}-[Dap]VFRVFGD-NH2; lactam 1-8): the Activity in experiment [12] was 99%; in experiment [13], 100%; in experiment [14], 87%; in [15] it was 66%; in experiment [16], 100%; in [17], 100%. In addition, the Activity in experiment [18] came to 74%.
